System: OVCAR-5
Assay: Growth inhibition of human OVCAR5 cells at 10 uM after 48 hrs by coulter counter analysis
Type: functional
Settings: OVCAR-5, 48 h, read-out: GI
Procedure, shortened: (§1)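 Single-dose NCI 60-line panel screen of test compounds. Cells grown in RPMI 1640 with 10% FBS. Compounds dissolved in DMSO, then diluted in phosphate buffer saline (final DMSO below 1%). Wells run in duplicate at 6 × 10⁴ cells/ml. Controls held PBS and DMSO at matching dilutions. Incubation 48 h at 37 °C under humidified 5% CO2. Cells diluted tenfold in saline and counted by Coulter counter. Percent growth inhibition taken from mean-graph of treated-cell growth.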
For `CCOC(=O)c1sc(NC(=O)CCN2CCN(c3ccccc3)CC2)nc1C`, the inhibition of growth at 10 µM was < 10%.

System: SK-MEL-5
Assay: Growth inhibition of human SK-MEL-5 cells at 10 uM after 48 hrs by coulter counter analysis
Type: functional
Settings: SK-MEL-5, 48 h, read-out: GI
Procedure, shortened: as §1
In the case of `CCOC(=O)c1sc(NC(=O)CCN2CCN(c3ccccc3)CC2)nc1C`, the inhibition of growth at 10 µM is reported as < 10%.

System: MDA-MB-231
Assay: Growth inhibition of human MDA-MB-231 cells at 10 uM after 48 hrs by coulter counter analysis
Type: functional
Settings: MDA-MB-231, 48 h, read-out: GI
Procedure, shortened: as §1
With `CCOC(=O)c1sc(NC(=O)CCN2CCN(c3ccccc3)CC2)nc1C` the inhibition of growth at 10 µM was < 10%.

System: SF-295
Assay: Growth inhibition of human SF295 cells at 10 uM after 48 hrs by coulter counter analysis
Type: functional
Settings: SF-295, 48 h, read-out: GI
Procedure, shortened: as §1
For `CCOC(=O)c1sc(NC(=O)CCN2CCN(c3ccccc3)CC2)nc1C`, the inhibition of growth at 10 µM was < 10%.

System: NCI-H322M
Assay: Growth inhibition of human NCI-H322M cells at 10 uM after 48 hrs by coulter counter analysis
Type: functional
Settings: read-out: GI
Procedure, shortened: as §1
In the case of `CCOC(=O)c1sc(NC(=O)CCN2CCN(c3ccccc3)CC2)nc1C`, the inhibition of growth at 10 µM is reported as < 10%.

System: MDA-MB-468
Assay: Growth inhibition of human MDA-MB-468 cells at 10 uM after 48 hrs by coulter counter analysis
Type: functional
Settings: MDA-MB-468, 48 h, read-out: GI
Procedure, shortened: as §1
With `CCOC(=O)c1sc(NC(=O)CCN2CCN(c3ccccc3)CC2)nc1C` the inhibition of growth at 10 µM was < 10%.

System: LOX IMVI
Assay: Growth inhibition of human LOXIMVI cells at 10 uM after 48 hrs by coulter counter analysis
Type: functional
Settings: read-out: GI
Procedure, shortened: as §1
In the case of `CCOC(=O)c1sc(NC(=O)CCN2CCN(c3ccccc3)CC2)nc1C`, the inhibition of growth at 10 µM is reported as < 10%.

System: Malme-3M
Assay: Growth inhibition of human MALME-3M cells at 10 uM after 48 hrs by coulter counter analysis
Type: functional
Settings: read-out: GI
Procedure, shortened: as §1
`CCOC(=O)c1sc(NC(=O)CCN2CCN(c3ccccc3)CC2)nc1C` showed an inhibition of growth at 10 µM of 12%.

System: SN12C
Assay: Growth inhibition of human SN12C cells at 10 uM after 48 hrs by coulter counter analysis
Type: functional
Settings: read-out: GI
Procedure, shortened: as §1
For `CCOC(=O)c1sc(NC(=O)CCN2CCN(c3ccccc3)CC2)nc1C`, the inhibition of growth at 10 µM was < 10%.

System: KM12
Assay: Growth inhibition of human KM12 cells at 10 uM after 48 hrs by coulter counter analysis
Type: functional
Settings: KM12, 48 h, read-out: GI
Procedure, shortened: as §1
For `CCOC(=O)c1sc(NC(=O)CCN2CCN(c3ccccc3)CC2)nc1C`, the inhibition of growth at 10 µM was < 10%.

System: not listed separately
Assay: Growth inhibition of human NCI-ADR-RES cells at 10 uM after 48 hrs by coulter counter analysis
Type: functional
Settings: read-out: GI
Procedure, shortened: as §1
For `CCOC(=O)c1sc(NC(=O)CCN2CCN(c3ccccc3)CC2)nc1C`, the inhibition of growth at 10 µM was < 10%.

System: ACHN
Assay: Growth inhibition of human ACHN cells at 10 uM after 48 hrs by coulter counter analysis
Type: functional
Settings: read-out: GI
Procedure, shortened: as §1
In the case of `CCOC(=O)c1sc(NC(=O)CCN2CCN(c3ccccc3)CC2)nc1C`, the inhibition of growth at 10 µM is reported as < 10%.

System: not listed separately
Assay: Growth inhibition of human Hs 578T cells at 10 uM after 48 hrs by coulter counter analysis
Type: functional
Settings: read-out: GI
Procedure, shortened: as §1
In the case of `CCOC(=O)c1sc(NC(=O)CCN2CCN(c3ccccc3)CC2)nc1C`, the inhibition of growth at 10 µM is reported as < 10%.

System: OVCAR-8
Assay: Growth inhibition of human OVCAR8 cells at 10 uM after 48 hrs by coulter counter analysis
Type: functional
Settings: OVCAR-8, 48 h, read-out: GI
Procedure, shortened: as §1
With `CCOC(=O)c1sc(NC(=O)CCN2CCN(c3ccccc3)CC2)nc1C` the inhibition of growth at 10 µM was < 10%.

System: SW-620
Assay: Growth inhibition of human SW620 cells at 10 uM after 48 hrs by coulter counter analysis
Type: functional
Settings: SW-620, 48 h, read-out: GI
Procedure, shortened: (§2)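 Single-dose screen in the NCI 60 cell line panel. Cells grown in RPMI 1640 with 10% FBS. Compounds dissolved in DMSO and diluted in phosphate buffered saline, final DMSO under 1%. Duplicate wells seeded from culture at 6 × 10⁴ cells/ml. Incubated 48 h at 37 °C, humidified, 5% CO2. Cells diluted tenfold in saline and Coulter-counted. Percent growth inhibition computed against PBS/DMSO controls.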
In the case of `CCOC(=O)c1sc(NC(=O)CCN2CCN(c3ccccc3)CC2)nc1C`, the inhibition of growth at 10 µM is reported as < 10%.

System: MDA-MB-435
Assay: Growth inhibition of human MDA-MB-435 cells at 10 uM after 48 hrs by coulter counter analysis
Type: functional
Settings: MDA-MB-435, 48 h, read-out: GI
Procedure, shortened: as §1
For `CCOC(=O)c1sc(NC(=O)CCN2CCN(c3ccccc3)CC2)nc1C`, the inhibition of growth at 10 µM was < 10%.

System: UO-31
Assay: Growth inhibition of human UO31 cells at 10 uM after 48 hrs by coulter counter analysis
Type: functional
Settings: UO-31, 48 h, read-out: GI
Procedure, shortened: as §2
Work on `CCOC(=O)c1sc(NC(=O)CCN2CCN(c3ccccc3)CC2)nc1C` yielded an inhibition of growth at 10 µM of 19.7%.

System: COLO 205
Assay: Growth inhibition of human COLO205 cells at 10 uM after 48 hrs by coulter counter analysis
Type: functional
Settings: COLO 205, 48 h, read-out: GI
Procedure, shortened: as §1
With `CCOC(=O)c1sc(NC(=O)CCN2CCN(c3ccccc3)CC2)nc1C` the inhibition of growth at 10 µM was < 10%.

System: NCI-H522
Assay: Growth inhibition of human NCI-H522 cells at 10 uM after 48 hrs by coulter counter analysis
Type: functional
Settings: NCI-H522, 48 h, read-out: GI
Procedure, shortened: as §1
In the case of `CCOC(=O)c1sc(NC(=O)CCN2CCN(c3ccccc3)CC2)nc1C`, the inhibition of growth at 10 µM is reported as < 10%.

System: HCC 2998
Assay: Growth inhibition of human HCC2998 cells at 10 uM after 48 hrs by coulter counter analysis
Type: functional
Settings: HCC 2998, 48 h, read-out: GI
Procedure, shortened: as §1
In the case of `CCOC(=O)c1sc(NC(=O)CCN2CCN(c3ccccc3)CC2)nc1C`, the inhibition of growth at 10 µM is reported as < 10%.

System: SK-MEL-2
Assay: Growth inhibition of human SK-MEL-2 cells at 10 uM after 48 hrs by coulter counter analysis
Type: functional
Settings: SK-MEL-2, 48 h, read-out: GI
Procedure, shortened: as §1
For `CCOC(=O)c1sc(NC(=O)CCN2CCN(c3ccccc3)CC2)nc1C`, the inhibition of growth at 10 µM was < 10%.

System: OVCAR-3
Assay: Growth inhibition of human OVCAR3 cells at 10 uM after 48 hrs by coulter counter analysis
Type: functional
Settings: OVCAR-3, 48 h, read-out: GI
Procedure, shortened: as §1
With `CCOC(=O)c1sc(NC(=O)CCN2CCN(c3ccccc3)CC2)nc1C` the inhibition of growth at 10 µM was < 10%.

System: NCI-H226
Assay: Growth inhibition of human NCI-H226 cells at 10 uM after 48 hrs by coulter counter analysis
Type: functional
Settings: NCI-H226, 48 h, read-out: GI
Procedure, shortened: as §1
For `CCOC(=O)c1sc(NC(=O)CCN2CCN(c3ccccc3)CC2)nc1C`, the inhibition of growth at 10 µM was < 10%.

System: RPMI-8226
Assay: Growth inhibition of human RPMI8226 cells at 10 uM after 48 hrs by coulter counter analysis
Type: functional
Settings: RPMI-8226, 48 h, read-out: GI
Procedure, shortened: as §1
In the case of `CCOC(=O)c1sc(NC(=O)CCN2CCN(c3ccccc3)CC2)nc1C`, the inhibition of growth at 10 µM is reported as < 10%.

System: BT-549
Assay: Growth inhibition of human BT549 cells at 10 uM after 48 hrs by coulter counter analysis
Type: functional
Settings: BT-549, 48 h, read-out: GI
Procedure, shortened: as §1
For `CCOC(=O)c1sc(NC(=O)CCN2CCN(c3ccccc3)CC2)nc1C`, the inhibition of growth at 10 µM was < 10%.

System: SF-539
Assay: Growth inhibition of human SF539 cells at 10 uM after 48 hrs by coulter counter analysis
Type: functional
Settings: SF-539, 48 h, read-out: GI
Procedure, shortened: as §1
For `CCOC(=O)c1sc(NC(=O)CCN2CCN(c3ccccc3)CC2)nc1C`, the inhibition of growth at 10 µM was < 10%.

System: M14
Assay: Growth inhibition of human M14 cells at 10 uM after 48 hrs by coulter counter analysis
Type: functional
Settings: M14, 48 h, read-out: GI
Procedure, shortened: as §1
In the case of `CCOC(=O)c1sc(NC(=O)CCN2CCN(c3ccccc3)CC2)nc1C`, the inhibition of growth at 10 µM is reported as < 10%.

System: SR
Assay: Growth inhibition of human SR cells at 10 uM after 48 hrs by coulter counter analysis
Type: functional
Settings: read-out: GI
Procedure, shortened: as §2
In the case of `CCOC(=O)c1sc(NC(=O)CCN2CCN(c3ccccc3)CC2)nc1C`, the inhibition of growth at 10 µM is reported as < 10%.

System: HOP-92
Assay: Growth inhibition of human HOP92 cells at 10 uM after 48 hrs by coulter counter analysis
Type: functional
Settings: HOP-92, 48 h, read-out: GI
Procedure, shortened: as §1
`CCOC(=O)c1sc(NC(=O)CCN2CCN(c3ccccc3)CC2)nc1C` showed an inhibition of growth at 10 µM of 17.5%.

System: HCT-15
Assay: Growth inhibition of human HCT15 cells at 10 uM after 48 hrs by coulter counter analysis
Type: functional
Settings: HCT-15, 48 h, read-out: GI
Procedure, shortened: as §1
With `CCOC(=O)c1sc(NC(=O)CCN2CCN(c3ccccc3)CC2)nc1C` the inhibition of growth at 10 µM was < 10%.

System: UACC-62
Assay: Growth inhibition of human UACC62 cells at 10 uM after 48 hrs by coulter counter analysis
Type: functional
Settings: UACC-62, 48 h, read-out: GI
Procedure, shortened: as §2
With `CCOC(=O)c1sc(NC(=O)CCN2CCN(c3ccccc3)CC2)nc1C` the inhibition of growth at 10 µM was < 10%.

System: IGROV-1
Assay: Growth inhibition of human IGROV1 cells at 10 uM after 48 hrs by coulter counter analysis
Type: functional
Settings: IGROV-1, 48 h, read-out: GI
Procedure, shortened: as §1
With `CCOC(=O)c1sc(NC(=O)CCN2CCN(c3ccccc3)CC2)nc1C` the inhibition of growth at 10 µM was < 10%.

System: OVCAR-4
Assay: Growth inhibition of human OVCAR4 cells at 10 uM after 48 hrs by coulter counter analysis
Type: functional
Settings: OVCAR-4, 48 h, read-out: GI
Procedure, shortened: as §1
With `CCOC(=O)c1sc(NC(=O)CCN2CCN(c3ccccc3)CC2)nc1C` the inhibition of growth at 10 µM was < 10%.

System: T47D
Assay: Growth inhibition of human T47D cells at 10 uM after 48 hrs by coulter counter analysis
Type: functional
Settings: read-out: GI
Procedure, shortened: as §2
With `CCOC(=O)c1sc(NC(=O)CCN2CCN(c3ccccc3)CC2)nc1C` the inhibition of growth at 10 µM was < 10%.

System: MCF7
Assay: Growth inhibition of human MCF7 cells at 10 uM after 48 hrs by coulter counter analysis
Type: functional
Settings: MCF7, 48 h, read-out: GI
Procedure, shortened: as §1
For `CCOC(=O)c1sc(NC(=O)CCN2CCN(c3ccccc3)CC2)nc1C`, the inhibition of growth at 10 µM was < 10%.

System: SF-268
Assay: Growth inhibition of human SF268 cells at 10 uM after 48 hrs by coulter counter analysis
Type: functional
Settings: SF-268, 48 h, read-out: GI
Procedure, shortened: as §1
In the case of `CCOC(=O)c1sc(NC(=O)CCN2CCN(c3ccccc3)CC2)nc1C`, the inhibition of growth at 10 µM is reported as < 10%.

Source: ChEMBL document CHEMBL2040727, “Substituted thiazoles VI. Synthesis and antitumor activity of new 2-acetamido- and 2 or 3-propanamido-thiazole analogs” (2012)
